Converted amounts (≈) assume the structure as drawn. The source made the active and inactive calls. No cut-off for these calls is given here.
Columns and labels:
Escherichia coli [1] = assay: Bactericidal activity against sodA gene-deficient Escherichia coli K-12 3144 at 0.4 ug/ml; assay type: functional, organism-based
Escherichia coli [2] = assay: Bactericidal activity against sodA gene-deficient Escherichia coli K-12 3144 after 2 hrs; assay type: functional, organism-based
Escherichia coli [3] = assay: Bactericidal activity against sodB gene-deficient Escherichia coli K-12 3145 at 0.4 ug/ml; assay type: functional, organism-based
Escherichia coli [4] = assay: Bactericidal activity against sodB gene-deficient Escherichia coli K-12 3145 after 2 hrs; assay type: functional, organism-based
Escherichia coli [5] = assay: Antimicrobial activity against Escherichia coli K-12 BW25113 by broth dilution method; assay type: functional
Procedure, shortened: (§1)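 Broth dilution in LB medium, about 10^5 bacteria per 1-ml tube, with drug concentrations rising in 50% increments. Tubes were incubated overnight at 37°C and read visually. MIC was the lowest concentration that prevented visible growth.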

Escherichia coli [6] = assay: Antimicrobial activity against sodB gene-deficient Escherichia coli K-12 DKsodB by broth dilution method; assay type: functional; procedure, shortened: as §1
Escherichia coli [7] = assay: Antimicrobial activity against sodA gene-deficient Escherichia coli K-12 3144 by broth dilution method; assay type: functional; procedure, shortened: as §1
Escherichia coli [8] = assay: Antimicrobial activity against sodB gene-deficient Escherichia coli K-12 3145 by broth dilution method; assay type: functional; procedure, shortened: as §1
Escherichia coli [9] = assay: Antimicrobial activity against sodA, sodB gene-deficient Escherichia coli K-12 3156 by broth dilution method; assay type: functional; procedure, shortened: as §1
Escherichia coli [10] = assay: Antimicrobial activity against katG gene-deficient Escherichia coli K-12 3157 by broth dilution method; assay type: functional; procedure, shortened: as §1
Escherichia coli [11] = assay: Antimicrobial activity against ahpC gene-deficient Escherichia coli K-12 3200 by broth dilution method; assay type: functional; procedure, shortened: as §1
Escherichia coli [12] = assay: Antimicrobial activity against katG,katE gene-deficient Escherichia coli K-12 3201 by broth dilution method; assay type: functional; procedure, shortened: as §1
Escherichia coli [13] = assay: Antimicrobial activity against katE gene-deficient Escherichia coli K-12 3202 by broth dilution method; assay type: functional; procedure, shortened: as §1
Escherichia coli [14] = assay: Bactericidal activity against sodB gene-deficient Escherichia coli K-12 DKsodB at 0.4 ug/ml; assay type: functional, organism-based
Escherichia coli [15] = assay: Bactericidal activity against sodB gene-deficient Escherichia coli K-12 DKsodB after 2 hrs; assay type: functional, organism-based
Escherichia coli [16] = assay: Bactericidal activity against sodA, sodB gene-deficient Escherichia coli K-12 3156 at 0.4 ug/ml relative to wild-type; assay type: functional
Escherichia coli [17] = assay: Bactericidal activity against sodA, sodB gene-deficient Escherichia coli K-12 3156 after 2 hrs relative to wild-type; assay type: functional
Escherichia coli [18] = assay: Bactericidal activity against katG gene-deficient Escherichia coli K-12 3157 at 10 times MIC relative to wild-type; assay type: functional
Escherichia coli [19] = assay: Bactericidal activity against katG gene-deficient Escherichia coli K-12 3157 after 2 hrs relative to wild-type; assay type: functional
Escherichia coli [20] = assay: Bactericidal activity against katG,katE gene-deficient Escherichia coli K-12 3201 at 10 times MIC relative to wild-type; assay type: functional
Escherichia coli [21] = assay: Bactericidal activity against katG,katE gene-deficient Escherichia coli K-12 3201 after 2 hrs relative to wild-type; assay type: functional
Escherichia coli [22] = assay: Bactericidal activity against katG gene-deficient Escherichia coli K-12 3157 at 10 times MIC pretreated with 250 uM bipyridyl relative to wild-type; assay type: functional
Escherichia coli [23] = assay: Bactericidal activity against katG gene-deficient Escherichia coli K-12 3157 at 10 times MIC pretreated with 100 mM thiourea relative to wild-type; assay type: functional
Escherichia coli [24] = assay: Bactericidal activity against katG gene-deficient Escherichia coli K-12 3157 after 2 hrs pretreated with 250 uM bipyridyl relative to wild-type; assay type: functional
Escherichia coli [25] = assay: Bactericidal activity against katG gene-deficient Escherichia coli K-12 3157 after 2 hrs pretreated with 100 mM thiourea relative to wild-type; assay type: functional
Escherichia coli [26] = assay: Bactericidal activity against Escherichia coli K-12 BW25113 after 18 hrs; assay type: functional; details: K-12 BW25113, 18 h
Escherichia coli [27] = assay: Bactericidal activity against sodB gene-deficient Escherichia coli K-12 DK after 18 hrs; assay type: functional
Escherichia coli [28] = assay: Bactericidal activity against sodA gene-deficient Escherichia coli K-12 3144 after 18 hrs; assay type: functional; details: K-12 3144, 18 h
Escherichia coli [29] = assay: Bactericidal activity against sodB gene-deficient Escherichia coli K-12 3145 after 18 hrs; assay type: functional; details: K-12 3145, 18 h
Escherichia coli [30] = assay: Bactericidal activity against sodA, sodB gene-deficient Escherichia coli K-12 3156 after 18 hrs; assay type: functional; details: K-12 3156, 18 h
Escherichia coli [31] = assay: Bactericidal activity against katG gene-deficient Escherichia coli K-12 3157 after 18 hrs; assay type: functional; details: K-12 3157, 18 h
Escherichia coli [32] = assay: Bactericidal activity against ahpC gene-deficient Escherichia coli K-12 3200 after 18 hrs; assay type: functional; details: K-12 3200, 18 h
Escherichia coli [33] = assay: Bactericidal activity against katG,katE gene-deficient Escherichia coli K-12 3201 after 18 hrs; assay type: functional; details: K-12 3201, 18 h
Escherichia coli [34] = assay: Bactericidal activity against katE gene-deficient Escherichia coli K-12 3202 after 18 hrs; assay type: functional; details: K-12 3202, 18 h

`O=C(O)c1cn(C2CC2)c2cc(N3CCNCC3)c(F)cc2c1=O` was tested, and the Activity (Escherichia coli [1]) was “Active”, the Activity (Escherichia coli [2]) was “Active” and the Activity (Escherichia coli [3]) was “Active”. The Activity (Escherichia coli [4]) was “Active”.
`CCn1cc(C(=O)O)c(=O)c2cc(F)c(N3CCNCC3)cc21` [NORFLOXACIN] was tested, and the MIC (Escherichia coli [5]) was 0.04 µg/mL (≈ 0.125 µM), the MIC (Escherichia coli [6]) was 0.04 µg/mL (≈ 0.125 µM) and the MIC (Escherichia coli [7]) was 0.04 µg/mL (≈ 0.125 µM). For the same molecule, the MIC (Escherichia coli [8]) was 0.04 µg/mL (≈ 0.125 µM), the MIC (Escherichia coli [9]) was 0.04 µg/mL (≈ 0.125 µM) and the MIC (Escherichia coli [10]) was 0.04 µg/mL (≈ 0.125 µM). The MIC (Escherichia coli [11]) was 0.04 µg/mL (≈ 0.125 µM), the MIC (Escherichia coli [12]) was 0.08 µg/mL (≈ 0.251 µM) and the MIC (Escherichia coli [13]) was 0.04 µg/mL (≈ 0.125 µM). For the same molecule, the Activity (Escherichia coli [14]) was “Active”, the Activity (Escherichia coli [15]) was “Active” and the Activity (Escherichia coli [1]) was “Active”. For the same molecule, the Activity (Escherichia coli [2]) was “Active”, the Activity (Escherichia coli [3]) was “Active” and the Activity (Escherichia coli [4]) was “Active”. For the same molecule, the “fold change (FC)” value (Escherichia coli [16]) was 10, the “fold change (FC)” value (Escherichia coli [17]) was 10 and the “fold change (FC)” value (Escherichia coli [18]) was 10. For the same molecule, the “fold change (FC)” value (Escherichia coli [19]) was 10, the “fold change (FC)” value (Escherichia coli [20]) was 10 and the “fold change (FC)” value (Escherichia coli [21]) was 10. The “fold change (FC)” value (Escherichia coli [22]) was 10, the “fold change (FC)” value (Escherichia coli [23]) was 10 and the “fold change (FC)” value (Escherichia coli [24]) was 10. For the same molecule, the “fold change (FC)” value (Escherichia coli [25]) was 10, the MBC (Escherichia coli [26]) was 0.32 µg/mL (≈ 1 µM) and the MBC (Escherichia coli [27]) was 0.32 µg/mL (≈ 1 µM). For the same molecule, the MBC (Escherichia coli [28]) was 0.32 µg/mL (≈ 1 µM), the MBC (Escherichia coli [29]) was 0.32 µg/mL (≈ 1 µM) and the MBC (Escherichia coli [30]) was 0.16 µg/mL (≈ 0.501 µM). The MBC (Escherichia coli [31]) was 0.16 µg/mL (≈ 0.501 µM), the MBC (Escherichia coli [32]) was 0.16 µg/mL (≈ 0.501 µM) and the MBC (Escherichia coli [33]) was 0.32 µg/mL (≈ 1 µM). The MBC (Escherichia coli [34]) was 0.16 µg/mL (≈ 0.501 µM).
Molecule `NC[C@H]1O[C@H](O[C@H]2[C@H](O)[C@@H](O[C@H]3O[C@H](CO)[C@@H](O)[C@H](N)[C@H]3O)[C@H](N)C[C@@H]2N)[C@H](O)[C@@H](O)[C@@H]1O` [KANAMYCIN] has an MIC (Escherichia coli [5]) of 0.6 µg/mL (≈ 1.24 µM), an MIC (Escherichia coli [6]) of 0.6 µg/mL (≈ 1.24 µM) and an MIC (Escherichia coli [7]) of 0.6 µg/mL (≈ 1.24 µM). It also gave an MIC (Escherichia coli [8]) of 0.6 µg/mL (≈ 1.24 µM), an MIC (Escherichia coli [9]) of 0.6 µg/mL (≈ 1.24 µM) and an MIC (Escherichia coli [10]) of 0.6 µg/mL (≈ 1.24 µM). It also gave an MIC (Escherichia coli [11]) of 2.4 µg/mL (≈ 4.95 µM), an MIC (Escherichia coli [12]) of 1.2 µg/mL (≈ 2.48 µM) and an MIC (Escherichia coli [13]) of 0.6 µg/mL (≈ 1.24 µM). For the same molecule, the MBC (Escherichia coli [26]) was 20 µg/mL (≈ 41.3 µM), the MBC (Escherichia coli [27]) was 20 µg/mL (≈ 41.3 µM) and the MBC (Escherichia coli [28]) was 20 µg/mL (≈ 41.3 µM). It also gave an MBC (Escherichia coli [29]) of 20 µg/mL (≈ 41.3 µM), an MBC (Escherichia coli [30]) of 10 µg/mL (≈ 20.6 µM) and an MBC (Escherichia coli [31]) of 20 µg/mL (≈ 41.3 µM). For the same molecule, the MBC (Escherichia coli [32]) was 10 µg/mL (≈ 20.6 µM), the MBC (Escherichia coli [33]) was 20 µg/mL (≈ 41.3 µM) and the MBC (Escherichia coli [34]) was 20 µg/mL (≈ 41.3 µM).
